Measured values from paper PMC7883397 (Cancer treatment and research communications, 2020).

Assays:
[1] = system: G361 melanoma cells; assay: G361 melanoma cell proliferation; format: cell-based; conditions: Homo sapiens, G-361, read-out: IC50, inhibition of G361 cell proliferation
[2] = system: UACC-62-R cells; assay: PLX4720-resistant UACC-62-R melanoma cell proliferation; format: cell-based, human
Summary of the method: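 The PLX4720-resistant UACC-62-R line was derived by sustained culture in low-dose PLX4720. It was maintained in 20 μM PLX4720, with medium replenished twice weekly. Proliferation was tracked as IncuCyte confluence and IC50 was derived for resistant and wild-type cells.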

| SMILES | IC50 [1] | IC50 ([2]; Homo sapiens, read-out: IC50, inhibition of UACC-62-R cell proliferation) | resistance of UACC-62-R relative to UACC-62-WT cells ([2]; proliferation in presence of PLX4720) |
| --- | --- | --- | --- |
| C=CCc1ccc(O)c(-c2cc(CC=C)ccc2O)c1 [MGN, magnolol] | 38 µM | – | – |
| CCCS(=O)(=O)Nc1ccc(F)c(C(=O)c2c[nH]c3ncc(Cl)cc23)c1F [PLX4720] | – | 26.2 µM | approximately six times more resistant |
